Laboratory results taken from ChEMBL document CHEMBL3102839, “Growth inhibitory activity for cancer cell lines of lapachol and its natural and semi-synthetic derivatives” (Bioorg Med Chem Lett, 2014).
pEC50, pIC50: −log10 of the molar value.

How the values were obtained:
LoVo = test: Growth inhibition of human LoVo cells by MTT assay; format: functional, cell-based
How it was run: (§1)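 In vitro MTT colorimetric read-out of growth inhibition. Each compound was run across a six-line human cancer panel chosen for differing resistance to pro-apoptotic stimuli. IC50 was taken as the growth inhibitory concentration. No reference drug was included.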

PC-3 = test: Growth inhibition of human PC3 cells by MTT assay; format: functional, cell-based; how it was run: as §1
SK-MEL-28 = test: Growth inhibition of human SK-MEL-28 cells by MTT assay; format: functional, cell-based; how it was run: as §1
[1] = Growth inhibition of human Hs683 cells by MTT assay; format: functional, cell-based; settings: Hs 683; how it was run: as §1
[2] = Growth inhibition of human U373 cells by MTT assay; format: functional, cell-based, U-373MG ATCC; settings: U373 MG; how it was run: as §1
A549 = test: Growth inhibition of human A549 cells by MTT assay; format: functional, cell-based; how it was run: as §1
Lu1 = test: Growth inhibition of human Lu1 cells; format: functional; settings: read-out: ED50 (the source's name)
[3] = Growth inhibition of hTERT expressing human RPE1 cells; format: functional, TERT-RPE1; settings: RPE-1, read-out: ED50 (the source's name)
KB = test: Growth inhibition of human KB cells; format: functional; settings: read-out: ED50 (the source's name)
LNCaP = test: Growth inhibition of human LNCAP cells; format: functional; settings: read-out: ED50 (the source's name)
Col2 = test: Growth inhibition of human Col2 cells; format: functional; settings: read-out: ED50 (the source's name)
[4] = Chemical stability of the compound in cell culture medium assessed as compound recovery after 72 hrs; format: physicochemical; settings: read-out: Drug recovery

| Compound | pIC50 (LoVo) | pIC50 (PC-3) | pIC50 (SK-MEL-28) | pIC50 (A549) | pEC50 (KB) | pEC50 (LNCaP) | remaining at 72 h [4] | pIC50 [1] | pIC50 [2] | pEC50 (Lu1) | pEC50 [3] | pEC50 (Col2) |
| --- | --- | --- | --- | --- | --- | --- | --- | --- | --- | --- | --- | --- |
| CCCOC1=C(CC=C(C)C)C(=O)c2ccccc2C1=O | < 4.00 | < 4.00 | < 4.00 | < 4.00 | – | – | – | < 4.00 | < 4.00 | – | – | – |
| CC(C)=CCC1=C(O)C(=O)c2ccccc2C1=O [LAPACHOL] | 5.05 | 5.40 | 5.10 | 5.10 | – | – | – | 4.96 | 5.10 | – | – | – |
| CC(C)=CCC1=C(Cl)C(=O)c2ccccc2C1=O | 4.60 | 4.57 | 4.51 | 4.47 | 4.91 | 4.91 | – | 4.48 | 4.59 | 4.91 | 4.91 | 4.91 |
| COC1=C(CC=C(C)C)C(=O)c2ccccc2C1=O | 4.24 | 4.38 | 4.57 | 4.44 | – | – | – | 4.44 | 4.11 | – | – | – |
| CC(C)=CCOC1=C(CC=C(C)C)C(=O)c2ccccc2C1=O | 4.49 | 4.42 | 4.54 | 4.48 | – | – | – | 4.39 | < 4.00 | – | – | – |
| O=C1C(O)=C(/C=C/c2ccccc2)C(=O)c2ccccc21 | 4.09 | < 4.00 | < 4.00 | < 4.00 | – | – | – | 4.38 | < 4.00 | – | – | – |
| C=CCOC1=C(CC=C(C)C)C(=O)c2ccccc2C1=O | 4.66 | 4.55 | 4.64 | 4.59 | – | – | – | 4.55 | 4.12 | – | – | – |
| CCCCCCCCCCCC(=O)OC1=C(CC=C(C)C)C(=O)c2ccccc2C1=O | 4.57 | 4.57 | 4.74 | 4.46 | – | – | > 95% | 4.74 | 4.51 | – | – | – |
| CC(=O)OC1=C(CC=C(C)C)C(=O)c2ccccc2C1=O | 5.10 | 5.40 | 4.89 | 5.30 | – | – | > 95% | 4.51 | 4.52 | – | – | – |
| CCCCCCCCCCCCCCCC(=O)OC1=C(CC=C(C)C)C(=O)c2ccccc2C1=O | 4.54 | 4.46 | 4.48 | 4.42 | – | – | > 95% | 4.32 | 4.27 | – | – | – |

The next lines start with results.

| pIC50 (LoVo) | pIC50 (PC-3) | pIC50 (SK-MEL-28) | pIC50 (A549) | pEC50 (KB) | pEC50 (LNCaP) | remaining at 72 h [4] | Compound | pIC50 [1] | pIC50 [2] | pEC50 (Lu1) | pEC50 [3] | pEC50 (Col2) |
| --- | --- | --- | --- | --- | --- | --- | --- | --- | --- | --- | --- | --- |
| < 4.00 | < 4.00 | < 4.00 | < 4.00 | – | – | – | CCOC1=C(CC=C(C)C)C(=O)c2ccccc2C1=O | < 4.00 | < 4.00 | – | – | – |
| < 4.00 | < 4.00 | < 4.00 | 4.24 | – | – | – | O=C1C=C(O)C(=O)c2ccccc21 [LAWSONE] | 4.51 | < 4.00 | – | – | – |
| 4.30 | 4.37 | 4.30 | 4.31 | – | – | > 95% | CCCCCCCCCCCCCC(=O)OC1=C(CC=C(C)C)C(=O)c2ccccc2C1=O | 4.05 | < 4.00 | – | – | – |
| 4.24 | 4.19 | 4.14 | 4.23 | – | – | > 95% | CCCCCCCC/C=C\CCCCCCCC(=O)OC1=C(CC=C(C)C)C(=O)c2ccccc2C1=O | 4.07 | 4.08 | – | – | – |
| 5.15 | 4.92 | 4.55 | 4.92 | – | – | – | CC(C)=CCC/C(C)=C/CC1=C(O)C(=O)c2ccccc2C1=O | 4.96 | 4.32 | – | – | – |
| < 4.00 | < 4.00 | < 4.00 | < 4.00 | – | – | > 95% | CCCCCCCCCCCCCCCCCC(=O)OC1=C(CC=C(C)C)C(=O)c2ccccc2C1=O | < 4.00 | < 4.00 | – | – | – |
| 4.38 | 4.04 | < 4.00 | < 4.00 | – | – | – | O=C1C(O)=C(Cc2ccccc2)C(=O)c2ccccc21 | < 4.00 | < 4.00 | – | – | – |
